According to ChEMBL document CHEMBL1148398, “Design, synthesis, and biological evaluation of thio-containing compounds with serum HDL-cholesterol-elevating properties” (2004):

What was measured:
Assay type in all cases: functional
Rattus norvegicus [1] = test: Percent change in high-density lipoprotein cholesterol in hypercholesterolemic rats dosed at 100 mg/kg/day for 8 days
Cricetinae gen. sp. [2] = test: Percent change in triglycerides following oral administration of compound in hypercholesterolemic hamsters at 100 mg/kg/day for 14 days
Summary of the method: (§1)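 Male Syrian Golden hamsters pre-fed chow plus 0.25% cholesterol for 2 weeks and kept on it. Dosed 100 mg/kg/day by oral gavage in 2% Tween 80/saline for 14 days. Serum total cholesterol and glycerol-blanked triglycerides read enzymatically; lipoproteins separated by FPLC with cholesterol measured in each fraction. % change versus vehicle controls; six per group, p < 0.05.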

Rattus norvegicus [3] = test: Percent change in triglycerides in hypercholesterolemic rats at a dose of 100 mg/kg/day for 8 days
Cricetinae gen. sp. [4] = test: Percent change in very low-density lipoprotein cholesterol following oral administration of compound in hypercholesterolemic hamsters at 100 mg/kg/day for 14 days; summary of the method: as §1
Rattus norvegicus [5] = test: Percent change in total plasma cholesterol in hypercholesterolemic rats dosed at 100 mg/kg/day for 8 days
Rattus norvegicus [6] = test: Percent change in triglycerides following oral administration of compound in normal chow-fed rats at 100 mg/kg/day for 4 days
Summary of the method: (§2)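 Chow-fed male Sprague–Dawley CD rats, 60–80 g, gavaged 100 mg/kg/day for 4 days in 1.3% Tween 80/0.25% CMC. Fasted overnight, bled 24 h after the last dose. Total cholesterol and glycerol-blanked triglycerides read enzymatically; lipoproteins by FPLC with cholesterol per fraction. % change versus control; six per group, p < 0.05.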

Rattus norvegicus [7] = test: Percent change in low-density lipoprotein cholesterol following oral administration of compound in normal chow-fed rats at 100 mg/kg/day for 4 days; summary of the method: as §2
Cricetinae gen. sp. [8] = test: Percent change in low-density lipoprotein cholesterol following oral administration of compound in hypercholesterolemic hamsters at 100 mg/kg/day for 14 days; summary of the method: as §1
Cricetinae gen. sp. [9] = test: Percent change in total plasma cholesterol following oral administration of compound in hypercholesterolemic hamsters at 100 mg/kg/day for 14 days; summary of the method: as §1
Rattus norvegicus [10] = test: Percent change in total plasma cholesterol following oral administration of compound in normal chow-fed rats at 100 mg/kg/day for 4 days; summary of the method: as §2
Rattus norvegicus [11] = test: Percent change in high-density lipoprotein cholesterol following oral administration of compound in normal chow-fed rats at 100 mg/kg/day for 4 days; summary of the method: as §2
Rattus norvegicus [12] = test: Percent change in very low-density lipoprotein cholesterol following oral administration of compound in normal chow-fed rats at 100 mg/kg/day for 4 days; summary of the method: as §2
Cricetinae gen. sp. [13] = test: Percent change in high-density lipoprotein cholesterol following oral administration of compound in hypercholesterolemic hamsters at 100 mg/kg/day for 14 days; summary of the method: as §1

SMILES	Change (Rattus norvegicus [1])	Change (Cricetinae gen. sp. [2])	Change (Rattus norvegicus [3])	Change (Cricetinae gen. sp. [4])	Change (Rattus norvegicus [5])	Change (Rattus norvegicus [6])	Change (Rattus norvegicus [7])	Change (Cricetinae gen. sp. [8])	Change (Cricetinae gen. sp. [9])	Change (Rattus norvegicus [10])	Change (Rattus norvegicus [11])	Change (Rattus norvegicus [12])	Change (Cricetinae gen. sp. [13])
CCN1CC(=O)N(c2ccc(C)cc2C)C1=S	83%	9.6%	-34%	14.5%	25%	-35.4%	8.3%	-11.6%	10.7%	55.5%	61.2%	15.6%	33.3%
CCN1CCC(=O)N(c2ccc(Cl)cc2C)C1=S	126%	-30.7%	-16%	6.3%	40%	-53.1%	38.9%	-26.8%	2%	80.7%	75.5%	-15%	47.8%
CCN1CC(=O)N(c2cccc(Cl)c2Cl)C1=S	98%	-12.3%	-23%	-5.9%	11%	18.3%	20.4%	-8.1%	-8%	89.6%	85.3%	57.9%	0%
COc1ccc(Cl)cc1N1C(=O)CON(C)C1=S	78%	-26.5%	7%	-32.6%	44%	-7.4%	8.6%	-20.2%	-7.9%	67.7%	71.3%	25%	23.5%
CCN1CC(=O)N(c2c(C)cccc2Cl)C1=S	222%	-77.1%	-20%	-74.4%	-34%	-57.1%	-35%	-39.1%	-32.2%	79.8%	62.9%	41.4%	13.8%
Cc1cccc(C)c1N1C(=O)CN(C(C)C)C1=S	146%	-7.3%	-43%	8.9%	-25%	-42.9%	-5.8%	17.2%	-3.1%	56.1%	71.2%	-10.5%	1.7%
CCN1CC(=O)N(c2ccccc2C(C)C)C1=S	201%	-10.1%	10%	-4.5%	71%	-27.5%	24.6%	-41%	-5.9%	111.4%	90.6%	73.7%	19.5%
CCN1CCC(=O)N(c2c(C)cccc2C)C1=S	184%	8.6%	-12%	22.7%	11%	-11.4%	0%	24%	-3%	70.4%	97.4%	-5.2%	0.7%
Cc1cccc(Cl)c1N1C(=O)CON(C)C1=S	100%	38.6%	-30%	5.2%	-2.7%	-61.5%	11.7%	-22.4%	-21.4%	40.4%	52.8%	80.8%	-28.1%
CCN1C(=S)N(c2cc(Cl)ccc2C)C(=O)C1OC (stereo not drawn)	140%	-36.4%	-33%	-35.8%	6%	-10.6%	11.9%	-19%	3.8%	102.3%	91.6%	83.6%	57.4%
Cc1ccc(C)c(N2C(=O)CON(C)C2=S)c1	72%	-23.8%	26%	-25.5%	28%	-31.6%	9.1%	-40.1%	-13.8%	75.2%	87.2%	61.5%	48.3%
